Data on 3 compounds can be found in ChEMBL document CHEMBL2331435, “Structure-activity relationship study of vitamin k derivatives yields highly potent neuroprotective agents” (J Med Chem, 2013).

The subject of data set [1] is HT-22. In words: Antioxidant activity in mouse HT22 cells assessed as upregulation of HO1 protein expression 8 hrs by Western blotting analysis. The data set is classed as functional, cell-based. (Immunoblotting shows a protein as a band on a membrane.)
Data set [2] concerns Mus musculus. Kind of data set: Toxicity in BALB/cByJ mouse assessed as outward signs of distress at 50 mg/kg, ip daily for 3 weeks measured 2 hrs after final injection. The data set is classed as organism-based. Also on record: dose 50 mg/kg, route intraperitoneal. Conditions: in vivo.
Data set [3] concerns HT-22. Kind of data set: Antioxidant activity in mouse HT22 cells assessed as prevention of glutamate-induced intracellular accumulation of free radicals at 250 nM after 8 hrs by spectrofluorometric analysis. The data set is classed as functional, cell-based. The procedure, abridged: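 HT22 cells were seeded at 5.0 × 10^3 per well and cultured overnight, then given 10 mM glutamate plus compound for 8 h. Rho123 was added at 5 μM final for 20 min, cells were washed twice with HBSS, and oxidized Rho123 fluorescence was read at 500 nm excitation and 536 nm emission.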

In data set [4] the test system is HT-22. Kind of data set: Ratio of VK2 IC50 to 2-((4-Chlorobenzyl)amino)naphthalene-1,4-dione IC50 for prevention from glutamate-induced oxidative cell death in mouse HT22 cells. The data set is classed as functional.
Data set [5] relates to Radical scavenging activity. Kind of data set: Antioxidant activity assessed as DPPH free radical scavenging activity at 20 uM. The data set is classed as functional. The procedure, abridged: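 Test agents at 20 μM final, added to 100 μM DPPH in methanol; absorbance at 517 nm monitored immediately for 10 min. Trolox and ascorbic acid served as positive controls, and the rate of absorbance loss was taken as antioxidant potency.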
A general note: The DPPH test is a chemical assay of radical scavenging.

Data set [6] has as its target T1, Serine/threonine-protein phosphatase PGAM5, mitochondrial (Mus musculus) (UniProt Q8BX10).
T1 sequence (whole entry): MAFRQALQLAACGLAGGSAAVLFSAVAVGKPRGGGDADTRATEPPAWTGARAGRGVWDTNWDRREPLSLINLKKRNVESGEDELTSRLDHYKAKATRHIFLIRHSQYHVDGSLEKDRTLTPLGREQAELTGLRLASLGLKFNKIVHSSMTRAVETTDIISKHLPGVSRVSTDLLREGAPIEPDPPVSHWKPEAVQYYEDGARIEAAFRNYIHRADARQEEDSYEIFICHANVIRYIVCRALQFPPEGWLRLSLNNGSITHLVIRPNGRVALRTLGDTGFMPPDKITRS
Kind of data set: Inhibition of glutamate-induced increase in lower band of PGAM5 in mouse HT22 cells at 125 nM after 16 hrs by Western blotting analysis. The data set is classed as cell-based. Conditions: HT-22. Summed up:
(§1)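 HT22 cells were treated with 10 mM glutamate plus compound for 16 h, harvested, and lysed in low-salt buffer (50 mM Tris-HCl pH 7.4, 150 mM NaCl, 10% glycerol, Triton X-100, protease/phosphatase inhibitors) for 30 min with a brief sonication. Lysates were run on 4–12% gels and immunoblotted for phospho-Drp1 Ser637, total Drp1, PGAM5, actin and α-tubulin, then analyzed by densitometry.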

Data set [7] deals with HT-22. In words: Antioxidant activity in mouse HT22 cells assessed as upregulation of HO1 gene expression at 250 nM after 16 hrs by qRT-PCR analysis in the absence of glutamate. The data set is classed as functional, cell-based. The procedure, abridged:
(§2)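 HT22 cells were seeded at 3.0 × 10^5 per well and cultured overnight, then treated with or without 10 mM glutamate plus compound (DMSO stock) for 16 h. Cells were trypsinized and washed in cold Ca/Mg-free HBSS. HO-1 and NQO-1 mRNA were measured by qRT-PCR with β2-microglobulin as reference gene, and fold change was calculated by the Livak method.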
In general terms: In qPCR the cycle at which signal appears reflects the starting amount.

The test system of data set [8] is HT-22. Kind of data set: Neuroprotective activity in mouse HT22 cells assessed as prevention from glutamate-induced oxidative cell death by MTS assay. The data set is classed as functional. The procedure, abridged:
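HT22 cells grown in high-glucose DMEM with 10% FBS and antibiotic-antimycotic at 37°C, 5% CO2. Seeded at 5.0 × 10^3 cells/well overnight, then given 10 mM glutamate (final) plus compound from DMSO stock. MTS added 24 h after treatment, 2 h at 37°C, A490 read. Viability taken as % of untreated cells. PC50 from 12-point titrations; experiments repeated at least four times.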

Data set [9] concerns Mus musculus. Kind of data set: Toxicity in BALB/cByJ mouse assessed as biochemical parameters at 50 mg/kg, ip daily for 3 weeks measured 2 hrs after final injection. The arrangement: dose 50 mg/kg, route intraperitoneal. Conditions: in vivo. The data set is classed as organism-based.
A short description of data set [10]: Therapeutic index, ratio of cytotoxic TC50 for mouse HT22 cells to neuroprotective PD50 for mouse HT22 cells. The data set is classed as cell-based, HT-22. Conditions: read-out: TI.
Data set [11] concerns Mus musculus. Kind of data set: Toxicity in BALB/cByJ mouse assessed as weight loss at 50 mg/kg, ip daily for 3 weeks measured 2 hrs after final injection. The data set is classed as organism-based. Conditions: in vivo. Also on record: dose 50 mg/kg, route intraperitoneal.
Data set [12] relates to HT-22. In words: Antioxidant activity in mouse HT22 cells assessed as reduction in glutamate-induced upregulation of HO1 gene expression at 250 nM after 16 hrs by qRT-PCR analysis relative to glutamate-treated control. The data set is classed as functional, cell-based. Summed up: as §2
Data set [13] deals with Dynamin-1-like protein (Mus musculus) (UniProt Q8K1M6). Kind of data set: Inhibition of glutamate-induced decrease in DRP1 phosphorylation at serine 637 in mouse HT22 cells at 125 nM after 16 hrs by Western blotting analysis. The data set is classed as cell-based. Conditions: HT-22. Summed up:
as §1

The test system of data set [14] is HT-22. In words: Antioxidant activity in mouse HT22 cells assessed as upregulation of NQO1 protein expression 8 hrs by Western blotting analysis. The data set is classed as functional, cell-based.
In data set [15] the test system is HT-22. In words: Neuroprotective activity in mouse HT22 cells assessed as reduction of glutamate-induced mitochondrial fragmentation at 250 nM after 8 hrs by Mitotracker DR staining-based fluorescence microscopic analysis. The data set is classed as functional, cell-based. Summed up: (§3)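 HT22 cells were given 10 mM glutamate plus compound for 8 h, then co-stained with MitoSOX Red (5 μM final) and Mitotracker Deep Red (10 nM final) for 20 min. Cells were washed twice with HBSS and imaged live by fluorescence microscopy in HBSS.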

Data set [16] relates to HT-22. In words: Neuroprotective activity in mouse HT22 cells assessed as reduction of glutamate-induced mitochondrial superoxide generation at 250 nM after 8 hrs by MitoSOX RED staining-based fluorescence microscopic analysis. The data set is classed as functional, cell-based. Summed up: as §3
For data set [17], the system named is HT-22. In words: Antioxidant activity in mouse HT22 cells assessed as reduction in glutamate-induced upregulation of NQO1 gene expression at 250 nM after 16 hrs by qRT-PCR analysis relative to glutamate-treated control. The data set is classed as functional, cell-based. The procedure, abridged: as §2
Data set [18] deals with Mus musculus. Kind of data set: Toxicity in BALB/cByJ mouse assessed as outward signs of pain at 50 mg/kg, ip daily for 3 weeks measured 2 hrs after final injection. The arrangement: dose 50 mg/kg, route intraperitoneal. The data set is classed as organism-based. Conditions: in vivo.
For data set [19], the system named is HT-22. In words: Antioxidant activity in mouse HT22 cells assessed as reduction in glutamate-induced upregulation of HO1 gene expression at 250 nM after 16 hrs by qRT-PCR analysis relative to untreated control. The data set is classed as functional, cell-based. Summed up:
as §2

For data set [20], the system named is HT-22. Kind of data set: Neuroprotective activity in mouse HT22 cells assessed as prevention from tBuOOH-induced oxidative cell death after 3 hrs by MTS assay. The data set is classed as functional, cell-based. Summed up: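 HT22 cells were seeded at 5.0 × 10^3 per well and cultured overnight, then exposed to 50 μM t-BuOOH (final) plus compound for 3 h. Medium was removed, cells were washed with HBSS and returned to normal medium. MTS was added 24 h after initial treatment, absorbance was read at 490 nm after 2 h, and viability was expressed as percent of untreated cells.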

The nature of data set [21]: Neurotoxicity in mouse HT22 cells assessed as cell viability after 24 hrs by MTS assay. The data set is classed as toxicity, cell-based, HT-22. Conditions: read-out: TC50. Summed up: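 HT22 cells were seeded at 5.0 × 10^3 per well, cultured overnight, and treated with a range of compound concentrations without glutamate for 24 h. MTS was added for 2 h and absorbance read at 490 nm. Viability was expressed as percent of untreated cells, and TC50 was fit from titration curves (7- or 12-point, n = 3–4).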

The subject of data set [22] is HT-22. In words: Antioxidant activity in mouse HT22 cells assessed as upregulation of NQO1 gene expression at 250 nM after 16 hrs by qRT-PCR analysis in the absence of glutamate. The data set is classed as functional, cell-based. The procedure, abridged:
as §2

Data set [23] deals with T1, Serine/threonine-protein phosphatase PGAM5, mitochondrial (Mus musculus). In words: Inhibition of glutamate-induced increase in lower band of PGAM5 in mouse HT22 cells at 500 nM after 16 hrs by Western blotting analysis. The data set is classed as cell-based. Conditions: HT-22. The procedure, abridged: as §1
For data set [24], the target named is Dynamin-1-like protein (Mus musculus) (UniProt Q8K1M6). Kind of data set: Inhibition of glutamate-induced decrease in DRP1 phosphorylation at serine 637 in mouse HT22 cells at 500 nM after 16 hrs by Western blotting analysis. The data set is classed as cell-based. Conditions: HT-22. Summed up:
as §1

The subject of data set [25] is HT-22. Kind of data set: Antioxidant activity in mouse HT22 cells assessed as prevention of glutamate-induced GSH depletion at 25 uM. The data set is classed as functional, cell-based. Summed up: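 HT22 cells were exposed to 10 mM glutamate plus compound (DMSO stock) for 8 h. Total glutathione (reduced plus oxidized) in the supernatant of the cell homogenate was measured with a glutathione reductase enzymatic recycling kit. GSH reacts with DTNB to give TNB, read at 405 nm.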

The source made the active and inactive calls. The calls are words filed in the database; no cut-off is given here.

Sequence of Dynamin-1-like protein (Mus musculus) (Q8K1M6 whole entry): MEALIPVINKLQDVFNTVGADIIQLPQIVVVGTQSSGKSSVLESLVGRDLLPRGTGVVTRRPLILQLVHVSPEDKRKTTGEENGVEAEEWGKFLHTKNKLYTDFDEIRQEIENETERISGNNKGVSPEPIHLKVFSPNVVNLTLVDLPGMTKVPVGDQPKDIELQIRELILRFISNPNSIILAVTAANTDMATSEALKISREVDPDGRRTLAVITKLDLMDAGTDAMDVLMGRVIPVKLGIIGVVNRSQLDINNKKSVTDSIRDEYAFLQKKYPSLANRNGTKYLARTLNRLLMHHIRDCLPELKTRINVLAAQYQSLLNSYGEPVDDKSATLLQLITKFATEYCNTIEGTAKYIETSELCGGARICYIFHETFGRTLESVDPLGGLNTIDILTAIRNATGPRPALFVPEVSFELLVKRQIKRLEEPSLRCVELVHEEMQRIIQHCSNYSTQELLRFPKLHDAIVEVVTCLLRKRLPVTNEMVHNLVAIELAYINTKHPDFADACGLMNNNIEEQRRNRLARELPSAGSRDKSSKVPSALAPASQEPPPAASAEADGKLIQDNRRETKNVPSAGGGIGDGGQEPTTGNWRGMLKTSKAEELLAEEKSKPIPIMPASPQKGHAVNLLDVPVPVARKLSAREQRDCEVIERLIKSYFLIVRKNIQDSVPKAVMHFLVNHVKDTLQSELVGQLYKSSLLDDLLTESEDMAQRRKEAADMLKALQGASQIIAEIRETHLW

For `O=C1C=C(NCc2cccc(Cl)c2)C(=O)c2ccccc21`, the result (with HT-22 [1]; in [5]; with HT-22 [7]; in the data set with HT-22 [14]; with HT-22 [17]; with HT-22 [19]) was inactive. Moreover, the result with HT-22 [22] was inactive. Also, the Activity result in the data set with Mus musculus [2], in the data set with Mus musculus [9], in the data set with Mus musculus [11] and in the data set on Mus musculus [18] was “Non-toxic” each time. The outcome in the data set with HT-22 [3], in the data set on HT-22 [12], with HT-22 [15], in the data set with HT-22 [16] and in the data set with HT-22 [20] was Active. In the data set with HT-22 [4], the “Ratio IC50” value is given as >10. For the same compound, the inhibition entry in [6] and in data set [13] was “Active” each time. In the data set with HT-22 [8], the PD50 is 31 nM. Further, the selectivity ratio in data set [10] is > 3230. The CC50 at 24 h in data set [21] is > 100 µM.

Regarding `CC(C)=CCC/C(C)=C/CC/C(C)=C/CC/C(C)=C/CC1=C(C)C(=O)c2ccccc2C1=O` [MENATETRENONE], the outcome (in the data set on HT-22 [1]; in [5]; in the data set on HT-22 [7]; in the data set with HT-22 [14]; with HT-22 [17]; in the data set with HT-22 [19]) was inactive. Further, the result in the data set on HT-22 [22] was inactive. Also, the inhibition entry in data set [23] and in data set [24] was “Active” each time. In addition, the outcome with HT-22 [3], in the data set with HT-22 [12], with HT-22 [15], with HT-22 [16] and in the data set on HT-22 [20] was Active. In the data set with HT-22 [8], the PD50 was found to be 432 nM. The CC50 at 24 h in [21] is > 100 µM.

Turning to `Cc1c(C)c2c(c(C)c1O)CCC(C)(C(=O)O)O2` (stereo unspecified), the outcome in data set [5] was Active. In addition, the outcome with HT-22 [25] and in the data set with HT-22 [20] was inactive.
